Source: ChEMBL document CHEMBL4428026, “Discovery of New Monocarbonyl Ligustrazine-Curcumin Hybrids for Intervention of Drug-Sensitive and Drug-Resistant Lung Cancer” (J Med Chem, 2016)
The source made the active and inactive calls. The rule behind the calls is not given here.

Tests used:
A549/CDDP [1] = experiment: Antiproliferative activity against human A549/CDDP cells after 72 hrs by MTT assay; assay type: functional, cell-based
Method in brief: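 Cells (A549, A549/DDP, SPC-A-1, LTEP-G-2, non-tumor bronchial epithelial HBE) were exposed in triplicate to vehicle or compound for 72 h. MTT (5 mg/mL in PBS) was then added for 4 h, formazan was dissolved in DMSO, and absorbance was read at 570 nm. IC50 values were derived from viability.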

A549/CDDP [2] = experiment: Induction of ROS generation in human A549/CDDP cells 2.1 to 4.2 uM after 60 mins by DHE staining-based fluorescence assay; assay type: functional, cell-based
Method in brief: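 A549 or A549/DDP cells were treated in triplicate for 60 min with vehicle DMSO (0.1%, v/v) or a range of compound concentrations. Cells were stained with dihydroethidium, and intracellular ROS fluorescence was read on a microplate reader at 300 and 610 nm. Three independent experiments were run.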

A549 = experiment: Decrease in TrxR expression in human A549 cells at 2.1 to 4.2 uM after 24 hrs by Western blot method; assay type: functional, cell-based
Method in brief: (§1)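 Cells were plated at 1 × 10^6/well overnight, then treated 24 h with vehicle DMSO (0.1%, v/v) or compound (A549, 2.1 or 4.2 µM; A549/DDP, 0.6 or 1.2 µM). Lysis was at 4 °C. Lysates were run on SDS-PAGE (7.5% gel, 20 µg/lane) and immunoblotted with ECL detection; phospho-Akt Ser473 and phospho-ERK Thr202/Tyr204 were probed. Bands were normalized to GAPDH (TrxR, Trx) or β-actin. Three independent experiments were run.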

A549/CDDP [3] = experiment: Decrease in Trx expression in human A549/CDDP cells at 0.6 to 1.2 uM after 24 hrs by Western blot method; assay type: functional, cell-based; method in brief: as §1
[4] = Acute toxicity in ICR mouse assessed as mortality at 200 to 400 mg/kg, ip measured at 4 hr post treatment; assay type: organism-based; conditions: in vivo
Method in brief: (§2)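 Male and female ICR mice (7 weeks), randomized, 10 per group, given one intraperitoneal dose at 200, 250, 300, 350, 400 or 450 mg/kg. Animals were watched for abnormal behaviour and deaths up to two weeks. Deaths were tallied at 1 h, 4 h, day 3 and days 4-14, with survival on day 14. LD50 was calculated with 95% confidence limits.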

[5] = Acute toxicity in ICR mouse assessed as survival at 450 mg/kg, ip measured on day 14; assay type: organism-based; conditions: in vivo; method in brief: as §2
[6] = Toxicity in BALB/c nude mouse xenografted with human A549/CDDP cells assessed as body weight at 20 mg/kg, ip administered daily for 15 consecutive days measured on day 15 (reference value: 21 +/- 1.28 g); assay type: organism-based; conditions: in vivo
[7] = Toxicity in BALB/c nude mouse xenografted with human A549/CDDP cells assessed as body weight at 40 mg/kg, ip administered daily for 15 consecutive days measured on day 15 (reference value: 21 +/- 1.28 g); assay type: organism-based; conditions: in vivo
Method in brief: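 Athymic BALB/c nude mice of both sexes, 4-5 weeks, inoculated subcutaneously with A549/DDP cells (1 × 10^7/mouse). Once tumors reached 180-200 mm3, mice were randomized and given ip dosing daily for 15 consecutive days. Vehicle was PBS/DMSO/cremophor-EL (8:1:1), given at the same volume to controls. Body weight was recorded on day 1 and day 15. Reported as mean ± SD, n = 8.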

SMILES: COc1cc(/C=C/C(=O)/C=C/c2nc(C)c(C)nc2C)ccc1O
- IC50 (A549/CDDP [1]): 0.6 µM
- Activity (A549/CDDP [2]): Active
- Activity (A549): Active
- Activity (A549/CDDP [3]): Active
- Activity [4]: Non-Toxic
- survival at 14 day [5]: 0%
- Activity [6]: 18.6 g
- Activity [7]: 19.6 g
